Where only a bound is given, the exact number is not on record here.

Here are results for nine molecules from ChEMBL document CHEMBL1139421, “Synthesis and elastase-inhibiting activity of 2-pyridinyl-isothiazol-3(2H)-one 1,1-dioxides” (Bioorg Med Chem, 2008).

One test has as its target T1, Neutrophil elastase (Homo sapiens, UniProt P08246).
T1 sequence (P08246 whole entry): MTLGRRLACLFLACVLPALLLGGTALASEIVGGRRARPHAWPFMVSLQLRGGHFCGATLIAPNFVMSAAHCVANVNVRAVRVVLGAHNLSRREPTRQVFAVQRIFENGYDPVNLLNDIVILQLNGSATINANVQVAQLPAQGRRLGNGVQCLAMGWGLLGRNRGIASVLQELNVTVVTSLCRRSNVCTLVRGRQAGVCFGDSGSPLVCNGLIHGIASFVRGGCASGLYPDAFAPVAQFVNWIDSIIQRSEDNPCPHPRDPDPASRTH
Nature of the test: Inhibition of human leukocyte elastase. The gist of the method:
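Human leukocyte elastase at 50 ng/ml final, 25 °C, in 50 mM sodium phosphate, 500 mM NaCl, pH 7.8. MeOSuc-Ala-Ala-Pro-Val-pNA at 100 µM final (1.9 Km), with 3.5% DMSO; started with enzyme. Read at 405 nm over 10 min. IC50 from linear steady-state rates: duplicate determinations at 25 and 50 µM, or five concentrations fitted nonlinearly.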

The target of a further test is T2, Cathepsin G (Homo sapiens, UniProt P08311).
T2 sequence (P08311 whole entry): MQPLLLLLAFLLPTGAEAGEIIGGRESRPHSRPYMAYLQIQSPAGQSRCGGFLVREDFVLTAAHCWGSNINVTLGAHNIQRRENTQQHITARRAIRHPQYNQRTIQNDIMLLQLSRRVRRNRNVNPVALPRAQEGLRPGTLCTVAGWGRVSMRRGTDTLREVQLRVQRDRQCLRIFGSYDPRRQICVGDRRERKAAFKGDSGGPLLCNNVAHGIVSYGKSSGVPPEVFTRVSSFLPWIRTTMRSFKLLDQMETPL
The test is described as follows: Inhibition of human cathepsin G. The gist of the method: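 Human cathepsin G at 2.5 mU/ml final, 25 °C, in 20 mM Tris-HCl, 150 mM NaCl, pH 8.4. Suc-Ala-Ala-Pro-Phe-pNA at 500 µM final, with 1.5% DMSO; started with enzyme. Read at 405 nm over 10 min. IC50 from linear steady-state rate, duplicate determinations at 12.5 µM inhibitor, IC50 = [I]/(v0/v − 1).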

Test [1] in a line: Inhibition of bovine trypsin. Details: species or system Bos taurus. The gist of the method: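 Bovine pancreatic trypsin at 12.5 ng/ml final, 25 °C, in 20 mM Tris-HCl, 150 mM NaCl, pH 8.4. Substrate Suc-Ala-Ala-Pro-Arg-pNA at 200 µM final, with 6% DMSO. Started with enzyme; release of pNA read at 405 nm over 10 min. IC50 taken from linear steady-state turnover, duplicate determinations at inhibitor 25 and 50 µM.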

The next test addresses Procathepsin L (Homo sapiens, UniProt P07711). The test is described as follows: Inhibition of human cathepsin L. The gist of the method: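 Human cathepsin L at 4 ng/ml final, 37 °C, in 100 mM sodium phosphate pH 6.0, 100 mM NaCl, 5 mM EDTA, 0.01% Brij 35. Enzyme was activated 30 min at 37 °C with 5 mM DTT. Z-Phe-Arg-pNA at 100 µM final, with 3% DMSO; read at 405 nm over 10 min, with linear regression of progress curves.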

Test [2] has as its target Angiotensin-converting enzyme (Homo sapiens, UniProt P12821). The test is described as follows: Inhibition of human ACE. The gist of the method: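 Human ACE at 86.8 ng/ml final, 37 °C, in 50 mM Tris-HCl, 300 mM NaCl, pH 7.5. Enzyme was preincubated 10 min at 37 °C after dilution. FA-Phe-Gly-Gly at 3 mM final, with 3% DMSO. Absorbance decrease read at 352 nm over 20 min. IC50 from linear steady-state turnover.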

The target of another test is Acetylcholinesterase (Homo sapiens, UniProt P22303). The test is described as follows: Inhibition of acetylcholinesterase. The gist of the method: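 Acetylcholinesterase in 100 mM sodium phosphate, 100 mM NaCl, pH 7.3. Enzyme, DTNB and test compound (acetonitrile stocks, added acetonitrile) preincubated 15 min at 25 °C. Reaction started with acetylthiocholine; DTNB final 350 µM. Read at 412 nm, 25 °C. Progress curves followed 5 min and fitted by linear regression; IC50 derived from rates with and without inhibitor.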

Test [3] addresses Bile salt-activated lipase (Bos taurus) (UniProt P30122). The test is described as follows: Inhibition of cholesterol esterase.

Sequence of Acetylcholinesterase (P22303 whole entry): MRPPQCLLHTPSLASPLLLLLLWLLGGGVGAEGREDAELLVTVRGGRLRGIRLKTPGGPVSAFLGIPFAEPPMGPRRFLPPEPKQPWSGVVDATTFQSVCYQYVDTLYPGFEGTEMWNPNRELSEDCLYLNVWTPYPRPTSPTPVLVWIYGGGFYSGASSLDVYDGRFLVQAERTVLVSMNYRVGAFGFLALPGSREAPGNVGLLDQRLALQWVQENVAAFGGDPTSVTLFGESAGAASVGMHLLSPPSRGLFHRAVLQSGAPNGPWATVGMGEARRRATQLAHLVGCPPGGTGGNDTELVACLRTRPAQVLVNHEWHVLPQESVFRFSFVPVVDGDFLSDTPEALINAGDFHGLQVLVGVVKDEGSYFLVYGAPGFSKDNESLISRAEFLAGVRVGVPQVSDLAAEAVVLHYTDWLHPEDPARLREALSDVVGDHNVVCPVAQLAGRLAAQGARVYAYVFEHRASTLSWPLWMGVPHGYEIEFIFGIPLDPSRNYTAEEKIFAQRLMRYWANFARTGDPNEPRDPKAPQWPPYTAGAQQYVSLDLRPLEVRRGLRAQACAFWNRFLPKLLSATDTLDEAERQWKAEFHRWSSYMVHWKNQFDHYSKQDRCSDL
Sequence of Bile salt-activated lipase (Bos taurus) (P30122 whole entry, looked up): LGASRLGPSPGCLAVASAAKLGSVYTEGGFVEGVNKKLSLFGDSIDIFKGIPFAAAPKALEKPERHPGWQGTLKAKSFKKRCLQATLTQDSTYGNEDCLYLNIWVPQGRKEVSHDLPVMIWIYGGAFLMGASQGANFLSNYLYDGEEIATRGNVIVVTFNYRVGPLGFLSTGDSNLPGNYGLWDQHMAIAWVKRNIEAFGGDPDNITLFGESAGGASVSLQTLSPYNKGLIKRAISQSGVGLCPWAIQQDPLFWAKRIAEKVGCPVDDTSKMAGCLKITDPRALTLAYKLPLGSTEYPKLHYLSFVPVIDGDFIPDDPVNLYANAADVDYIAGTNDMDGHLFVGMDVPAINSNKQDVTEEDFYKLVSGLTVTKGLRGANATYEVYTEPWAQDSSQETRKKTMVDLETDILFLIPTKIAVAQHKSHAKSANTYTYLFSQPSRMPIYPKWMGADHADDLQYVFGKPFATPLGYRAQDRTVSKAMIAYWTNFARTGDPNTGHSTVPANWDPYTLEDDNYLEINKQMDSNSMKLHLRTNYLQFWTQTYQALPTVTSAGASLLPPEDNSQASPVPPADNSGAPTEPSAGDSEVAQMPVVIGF
Sequence of Procathepsin L (P07711 whole entry): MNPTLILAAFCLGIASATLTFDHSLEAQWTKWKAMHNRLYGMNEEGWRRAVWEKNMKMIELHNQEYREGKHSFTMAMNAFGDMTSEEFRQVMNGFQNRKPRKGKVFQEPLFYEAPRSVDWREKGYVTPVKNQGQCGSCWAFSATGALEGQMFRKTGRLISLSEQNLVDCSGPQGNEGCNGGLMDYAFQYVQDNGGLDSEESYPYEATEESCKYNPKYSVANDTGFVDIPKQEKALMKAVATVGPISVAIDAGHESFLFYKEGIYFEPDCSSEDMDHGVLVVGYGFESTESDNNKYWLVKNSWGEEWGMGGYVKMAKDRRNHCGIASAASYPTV
Sequence of Angiotensin-converting enzyme (P12821 whole entry): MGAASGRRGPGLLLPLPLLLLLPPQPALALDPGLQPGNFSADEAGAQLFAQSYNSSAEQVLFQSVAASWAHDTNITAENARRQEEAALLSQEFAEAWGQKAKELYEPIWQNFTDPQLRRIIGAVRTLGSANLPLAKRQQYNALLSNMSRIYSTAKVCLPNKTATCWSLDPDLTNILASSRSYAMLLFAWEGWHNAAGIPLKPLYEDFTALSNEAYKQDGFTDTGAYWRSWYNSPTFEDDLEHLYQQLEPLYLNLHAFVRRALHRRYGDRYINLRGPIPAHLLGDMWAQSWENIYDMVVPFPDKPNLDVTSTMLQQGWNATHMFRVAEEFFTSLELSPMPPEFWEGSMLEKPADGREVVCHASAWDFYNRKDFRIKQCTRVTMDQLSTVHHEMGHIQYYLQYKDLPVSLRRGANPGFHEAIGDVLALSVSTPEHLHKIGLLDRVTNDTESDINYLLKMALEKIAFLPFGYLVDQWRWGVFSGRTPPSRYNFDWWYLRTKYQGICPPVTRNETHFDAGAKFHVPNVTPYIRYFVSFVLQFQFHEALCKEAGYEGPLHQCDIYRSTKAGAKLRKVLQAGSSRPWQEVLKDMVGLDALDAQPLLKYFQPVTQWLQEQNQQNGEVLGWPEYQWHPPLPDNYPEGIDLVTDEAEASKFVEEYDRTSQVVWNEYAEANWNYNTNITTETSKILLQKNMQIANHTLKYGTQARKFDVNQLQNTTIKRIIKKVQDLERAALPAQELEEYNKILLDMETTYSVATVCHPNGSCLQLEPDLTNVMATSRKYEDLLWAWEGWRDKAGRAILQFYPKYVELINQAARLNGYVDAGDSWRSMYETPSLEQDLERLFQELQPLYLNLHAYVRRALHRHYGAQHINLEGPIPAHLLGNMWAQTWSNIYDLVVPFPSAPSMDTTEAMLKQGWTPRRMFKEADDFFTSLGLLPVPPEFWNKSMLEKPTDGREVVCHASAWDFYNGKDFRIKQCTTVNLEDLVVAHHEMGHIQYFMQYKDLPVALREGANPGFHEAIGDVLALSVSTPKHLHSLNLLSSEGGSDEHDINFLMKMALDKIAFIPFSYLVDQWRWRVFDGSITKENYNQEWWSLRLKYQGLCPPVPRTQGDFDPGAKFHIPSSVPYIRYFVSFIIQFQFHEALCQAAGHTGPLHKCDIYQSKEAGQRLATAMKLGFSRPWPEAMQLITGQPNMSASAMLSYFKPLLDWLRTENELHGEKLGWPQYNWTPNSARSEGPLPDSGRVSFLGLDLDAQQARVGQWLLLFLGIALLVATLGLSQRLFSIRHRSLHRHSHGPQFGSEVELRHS

Consider `O=C1C2=C(CCCC2)S(=O)(=O)N1c1ccncc1.[O-][Cl+3]([O-])([O-])O`, for which the IC50 (against Neutrophil elastase; against Cathepsin G; in test [1]; against Procathepsin L; in test [2]; against Acetylcholinesterase) was above 100 µM each time. The IC50 in test [3] is above 100 µM.

In the case of `CC1=C(C)S(=O)(=O)N(c2c(F)c(F)nc(F)c2F)C1=O`, the IC50 (against Neutrophil elastase; at Cathepsin G; in test [1]; on Procathepsin L; in test [2]; against Acetylcholinesterase) was above 100 µM throughout. The IC50 in test [3] is above 100 µM.

For the molecule `O=C1C2=C(CCCC2)S(=O)(=O)N1c1c(F)c(F)c(F)c(F)c1F`, the IC50 (on Neutrophil elastase; on Cathepsin G; in test [1]; on Procathepsin L; in test [2]; on Acetylcholinesterase) was above 100 µM each time. The IC50 in test [3] is above 100 µM.

For `O=C1C2=C(CCCC2)S(=O)(=O)N1c1cccc(Br)n1`, the IC50 (against Neutrophil elastase; on Cathepsin G; in test [1]; on Procathepsin L; in test [2]; on Acetylcholinesterase) was above 100 µM in each case. Moreover, the IC50 in test [3] was above 100 µM.

Take `O=C1C2=C(CCCC2)S(=O)(=O)N1c1cccc(Cl)n1`: the 50% inhibitory concentration (IC50) (on Neutrophil elastase; at Cathepsin G; in test [1]; against Procathepsin L; in test [2]; against Acetylcholinesterase) was above 100 µM throughout. In test [3], the IC50 is above 100 µM.

Regarding `CC1=C(c2ccccc2)C(=O)N(c2c(F)c(F)nc(F)c2F)S1(=O)=O`, the IC50 on Neutrophil elastase was 33 µM; at Cathepsin G it was above 100 µM; in test [1] it was above 100 µM; against Procathepsin L it was above 100 µM; in test [2], above 100 µM; on Acetylcholinesterase, above 100 µM. Besides, the IC50 in test [3] is above 100 µM.

For the molecule `O=C1c2ccccc2S(=O)(=O)N1c1c(F)c(F)nc(F)c1F`, the IC50 against Neutrophil elastase is 0.081 µM; at Cathepsin G, 3.7 µM; in test [1], 7.5 µM; on Procathepsin L, above 100 µM; in test [2], above 100 µM; at Acetylcholinesterase, above 100 µM. For the same molecule, the IC50 in test [3] was found to be 11 µM. Also, the Ki on Neutrophil elastase was 28 nM.

For the molecule `O=C1C2=C(CCCC2)S(=O)(=O)N1c1ncc(F)cc1F`, the IC50 (at Neutrophil elastase; against Cathepsin G; in test [1]; on Procathepsin L; in test [2]; at Acetylcholinesterase) was above 100 µM throughout. Moreover, the IC50 in test [3] is above 100 µM.

Turning to `O=C1C2=C(CCCC2)S(=O)(=O)N1c1c(F)c(F)nc(F)c1F`, the IC50 against Neutrophil elastase is 3.1 µM; on Cathepsin G, above 100 µM; in test [1], above 100 µM; at Procathepsin L, above 100 µM; in test [2], above 100 µM; at Acetylcholinesterase it was above 100 µM. For the same molecule, in test [3], the IC50 is above 100 µM.

Usually IC50 stands for the point on the concentration scale where inhibition reaches its midpoint. Broadly, the Ki is a dissociation constant, usually derived from enzyme kinetics or from competition with a known ligand. Low values mean tighter binding, high ones weaker binding.
